Experimental data reported in paper PMC9305210 (British Journal of Clinical Pharmacology, 2022).

Tests used:
[1] = healthy subjects, cited from earlier work
Safety and tolerability = format: in vivo, human; conditions: for tolerability: 100‐400 mg/day for up to 14 days, healthy subjects
How it was run: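 Randomized, double-blind, placebo-controlled; cohorts of 8 (6:2) healthy adults given oral solution daily for a planned 14 days after ≥8 h fast, confined on site days −3 to 15 plus 1 follow-up day. Monitoring covered AEs, physical examination, BMI, vital signs, ECG and clinical laboratory tests. Subjects with ≥1 treatment-emergent AE counted across all subjects receiving at least one dose.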

[2] = Soticlestat total, n = 30, listed as soticlestat

O=C(c1cccnc1-c1ccncc1)N1CCC(O)(Cc2ccccc2)CC1 [Soticlestat, soticlestat]
tolerability of single doses ([1]; doses up to 1350 mg): well tolerated | circulating levels of 24HC ([1]; single rising doses): dose‐dependent reduction | Number of subjects (%) with SAEs (Safety and tolerability; 100 mg QD, n = 6): 0 | Number of subjects (%) with TEAEs (Safety and tolerability; 100 mg QD, n = 6): 0 | Number of subjects (%) with TEAEs: Leading to discontinuation (Safety and tolerability; 100 mg QD, n = 6): 0 | Number of subjects (%) with TEAEs: Mild (Safety and tolerability; 100 mg QD, n = 6): 0 | Number of subjects (%) with TEAEs: Moderate (Safety and tolerability; 100 mg QD, n = 6): 0 | Number of subjects (%) with TEAEs: Not related (Safety and tolerability; 100 mg QD, n = 6): 0 | Number of subjects (%) with TEAEs: Related (Safety and tolerability; 100 mg QD, n = 6): 0 | Number of subjects (%) with TEAEs: Severe (Safety and tolerability; 100 mg QD, n = 6): 0 | Number of subjects (%): Deaths (Safety and tolerability; 100 mg QD, n = 6): 0 | Number of subjects (%) with SAEs (Safety and tolerability; 300 mg BID, n = 6): 0 | Number of subjects (%) with TEAEs (Safety and tolerability; 300 mg BID, n = 6): 5 (83.3) | Number of subjects (%) with TEAEs: Leading to discontinuation (Safety and tolerability; 300 mg BID, n = 6): 1 (16.7) | Number of subjects (%) with TEAEs: Mild (Safety and tolerability; 300 mg BID, n = 6): 5 (83.3) | Number of subjects (%) with TEAEs: Moderate (Safety and tolerability; 300 mg BID, n = 6): 0 | Number of subjects (%) with TEAEs: Not related (Safety and tolerability; 300 mg BID, n = 6): 0 | Number of subjects (%) with TEAEs: Related (Safety and tolerability; 300 mg BID, n = 6): 5 (83.3) | Number of subjects (%) with TEAEs: Severe (Safety and tolerability; 300 mg BID, n = 6): 0 | Number of subjects (%): Deaths (Safety and tolerability; 300 mg BID, n = 6): 0 | Number of subjects (%) with SAEs (Safety and tolerability; 300 mg QD, n = 6): 0 | Number of subjects (%) with TEAEs (Safety and tolerability; 300 mg QD, n = 6): 1 (16.7) | Number of subjects (%) with TEAEs: Leading to discontinuation (Safety and tolerability; 300 mg QD, n = 6): 0 | Number of subjects (%) with TEAEs: Mild (Safety and tolerability; 300 mg QD, n = 6): 1 (16.7) | Number of subjects (%) with TEAEs: Moderate (Safety and tolerability; 300 mg QD, n = 6): 0 | Number of subjects (%) with TEAEs: Not related (Safety and tolerability; 300 mg QD, n = 6): 0 | Number of subjects (%) with TEAEs: Related (Safety and tolerability; 300 mg QD, n = 6): 1 (16.7) | Number of subjects (%) with TEAEs: Severe (Safety and tolerability; 300 mg QD, n = 6): 0 | Number of subjects (%): Deaths (Safety and tolerability; 300 mg QD, n = 6): 0 | Number of subjects (%) with SAEs (Safety and tolerability; 400 mg QD, n = 6): 0 | Number of subjects (%) with TEAEs (Safety and tolerability; 400 mg QD, n = 6): 5 (83.3) | Number of subjects (%) with TEAEs: Leading to discontinuation (Safety and tolerability; 400 mg QD, n = 6): 0 | Number of subjects (%) with TEAEs: Mild (Safety and tolerability; 400 mg QD, n = 6): 4 (66.7) | Number of subjects (%) with TEAEs: Moderate (Safety and tolerability; 400 mg QD, n = 6): 1 (16.7) | Number of subjects (%) with TEAEs: Not related (Safety and tolerability; 400 mg QD, n = 6): 1 (16.7) | Number of subjects (%) with TEAEs: Related (Safety and tolerability; 400 mg QD, n = 6): 4 (66.7) | Number of subjects (%) with TEAEs: Severe (Safety and tolerability; 400 mg QD, n = 6): 0 | Number of subjects (%): Deaths (Safety and tolerability; 400 mg QD, n = 6): 0 | Number of subjects (%) with SAEs (Safety and tolerability; 600 mg QD, n = 6): 0 | Number of subjects (%) with TEAEs (Safety and tolerability; 600 mg QD, n = 6): 3 (50.0) | Number of subjects (%) with TEAEs: Leading to discontinuation (Safety and tolerability; 600 mg QD, n = 6): 1 (16.7) | Number of subjects (%) with TEAEs: Mild (Safety and tolerability; 600 mg QD, n = 6): 2 (33.3) | Number of subjects (%) with TEAEs: Moderate (Safety and tolerability; 600 mg QD, n = 6): 0 | Number of subjects (%) with TEAEs: Not related (Safety and tolerability; 600 mg QD, n = 6): 0 | Number of subjects (%) with TEAEs: Related (Safety and tolerability; 600 mg QD, n = 6): 3 (50.0) | Number of subjects (%) with TEAEs: Severe (Safety and tolerability; 600 mg QD, n = 6): 1 (16.7) | Number of subjects (%): Deaths (Safety and tolerability; 600 mg QD, n = 6): 0 | tolerability (Safety and tolerability): generally well tolerated | tolerability (Safety and tolerability; listed as soticlestat): well tolerated in most healthy subjects up to 400 mg daily | Number of subjects (%) with SAEs (Safety and tolerability; Soticlestat total, n = 30): 0 | Number of subjects (%) with TEAEs (Safety and tolerability; Soticlestat total, n = 30): 14 (46.7) | Number of subjects (%) with TEAEs: Leading to discontinuation (Safety and tolerability; Soticlestat total, n = 30): 2 (6.7) | Number of subjects (%) with TEAEs: Mild (Safety and tolerability; Soticlestat total, n = 30): 12 (40.0) | Number of subjects (%) with TEAEs: Moderate (Safety and tolerability; Soticlestat total, n = 30): 1 (3.3) | Number of subjects (%) with TEAEs: Not related (Safety and tolerability; Soticlestat total, n = 30): 1 (3.3) | Number of subjects (%) with TEAEs: Related (Safety and tolerability; Soticlestat total, n = 30): 13 (43.3) | Number of subjects (%) with TEAEs: Severe (Safety and tolerability; Soticlestat total, n = 30): 1 (3.3) | Number of subjects (%): Deaths (Safety and tolerability; Soticlestat total, n = 30): 0 | Number of subjects (%) with TEAEs (Safety and tolerability; [2]): 14 | Number of subjects (%) with TEAEs: Related (Safety and tolerability; [2]): 13 | clinical laboratory (including hormones), vital signs, physical examination, eye examination or electrocardiographic findings (Safety and tolerability; all doses): No clinically significant findings | liver function test results (Safety and tolerability; all doses): No subjects had abnormal liver function test results | number of TEAE events considered related to soticlestat (Safety and tolerability; all doses): 31 | proportion of TEAEs transient and mild in intensity (Safety and tolerability; all doses): 91% | serious AEs (Safety and tolerability; all doses): No serious AEs were reported | proportion of TEAEs transient and mild in intensity (Safety and tolerability; all doses, listed as soticlestat): over 90% | outcome of TEAEs (Safety and tolerability; before study exit on day 15): reversible and resolved without treatment | TEAE leading to discontinuation (Safety and tolerability; one subject, 300 mg BID (cohort 3), study day 9): mild event of confusional state
